Measured values taken from ChEMBL document CHEMBL3351592, “Marine spongian sesquiterpene phenols, dictyoceratin-C and smenospondiol, display hypoxia-selective growth inhibition against cancer cells” (2014).
Active and inactive are the calls of the source. The calls are words filed in the database; no cut-off is given here.

Assays:
DU-145 [1] = assay: Antiproliferative activity against human DU145 cells assessed as growth inhibition under hypoxic condition at 1 to 30 uM after 24 hrs by MTT assay; assay type: functional, cell-based
DU-145 [2] = assay: Antiproliferative activity against human DU145 cells assessed as growth inhibition under hypoxic condition after 24 hrs by MTT assay; assay type: functional, cell-based
Method in brief: (§1)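 DU145 cells in RPMI 1640 with 10% heat-inactivated FBS, seeded at 1×10^4 cells/well, settled 4 h at 37 °C in 5% CO2. Then held 12 h either normoxic or hypoxic (94% N2, 5% CO2, 1% O2). Compound added and incubated a further 24 h under the same condition. Read by MTT; inhibition expressed as % of parallel negative controls. Mean ± SD of 3 experiments in triplicate.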

DU-145 [3] = assay: Inhibition of hypoxia-induced of VEGF production in human DU145 cells at 10 to 30 uM after 24 hrs by Western blotting analysis; assay type: functional, cell-based
Method in brief: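 DU145 cells at 40% confluence pre-incubated 12 h normoxic or hypoxic (1% O2), then treated 24 h. Medium incubated 12 h at 4 °C with anti-VEGF antibody, then with protein G agarose for 2 h at 4 °C. Beads washed 4 times in lysis buffer and boiled 5 min in SDS sample buffer. Run on SDS-PAGE, Western blotted, ECL detection.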

DU-145 [4] = assay: Inhibition of hypoxia-induced accumulation of HIF-1alpha in human DU145 cells at 10 to 30 uM after 24 hrs by Western blotting analysis; assay type: functional, cell-based
Method in brief: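 DU145 cells at 40% confluence pre-incubated 12 h normoxic (5% CO2, 37 °C) or hypoxic (94% N2, 5% CO2, 1% O2). Then treated 24 h under the same condition. Cells rinsed in ice-cold PBS and lysed in Tris-HCl pH 7.5 buffer with EDTA, PMSF, NaF, vanadate, SDS and protease/phosphatase inhibitors. Lysates run on SDS-PAGE and blotted with anti-HIF-1α and anti-β-actin. ECL detection.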

DU-145 [5] = assay: Antiproliferative activity against human DU145 cells assessed as growth inhibition under hypoxic condition at 30 uM after 24 hrs by MTT assay; assay type: functional, cell-based; method in brief: as §1
DU-145 [6] = assay: Antiproliferative activity against human DU145 cells assessed as maximal growth inhibition under hypoxic condition at 10 uM after 24 hrs by MTT assay; assay type: functional; details: DU-145, 24 h; method in brief: as §1
DU-145 [7] = assay: Antiproliferative activity against human DU145 cells assessed as growth inhibition under normoxic condition at 30 uM after 24 hrs by MTT assay; assay type: functional, cell-based; method in brief: as §1

C=C1CCC[C@H]2[C@](C)(CC3=C(O)C(=O)C=C(NCC(C)C)C3=O)[C@@H](C)CC[C@@]12C
inhibition (DU-145 [1]): inactive

C=C1CCC[C@H]2[C@](C)(CC3=C(O)C(=O)C=C(OC)C3=O)[C@@H](C)CC[C@]12C
inhibition (DU-145 [1]): inactive

C=C1CCC[C@H]2[C@](C)(CC3=C(O)C(=O)C=C(NCCc4ccccc4)C3=O)[C@@H](C)CC[C@@]12C
inhibition (DU-145 [1]): inactive

C=C1CCC[C@H]2[C@](C)(Cc3cc(C(=O)OC)cc(O)c3O)[C@@H](C)CC[C@]12C
inhibition (DU-145 [2]): Dose-dependent effect

C=C1CCC[C@H]2[C@](C)(CC3=C(O)C(=O)C=C(NCC(C)C)C3=O)[C@@H](C)CC[C@]12C
inhibition (DU-145 [1]): inactive

CC1=CCC[C@H]2[C@@H](C)[C@@](C)(CC3=C(O)C(=O)C=C(N)C3=O)CC[C@]12C
inhibition (DU-145 [3]): inactive | inhibition (DU-145 [1]): inactive | inhibition (DU-145 [4]): inactive

COC1=CC(=O)C(O)=C(C[C@@]2(C)CC[C@]3(C)C(C)=CCC[C@H]3[C@H]2C)C1=O
inhibition (DU-145 [1]): inactive

C=C1CCC[C@H]2[C@](C)(Cc3cc(C(=O)OC)ccc3O)[C@@H](C)CC[C@]12C
inhibition (DU-145 [5]): Active | inhibition (DU-145 [2]): Dose-dependent effect | inhibition (DU-145 [3]): Active | inhibition at 10 µM (DU-145 [6]): 43% | inhibition (DU-145 [7]): Active | inhibition (DU-145 [4]): Active
